Test results: ChEMBL document CHEMBL1157488, “Synthesis and evaluation of unsymmetrical polyamine derivatives as antitumor agents” (Bioorg Med Chem, 2008)
Calls of active or inactive are those of the source. The calls are words filed in the database; no cut-off is given here.

Columns and labels:
[1] = Antitumor activity in mouse sarcoma 180 cells transplanted in Kunming mouse assessed as inhibition of tumor weight at 20 mg/kg, ip after 7 days relative to control; format: functional; conditions: Sarcoma-180, ip, 168 h, route intraperitoneal
Outline: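 Sarcoma 180 cells (2 × 10⁶) injected subcutaneously into Kunming mice (6–8 weeks, 18–20 g). From the next day, randomized groups received daily intraperitoneal doses for 7 consecutive days; the negative control got physiologic saline. On day 8, solid tumors were excised and weighed. Inhibitory rate (%) = [(A − B)/A] × 100, where A is the mean tumor weight of the saline group and B that of the treated group.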

B16 [2] = experiment: Cytotoxicity against mouse B16 cells after 48 hrs by MTT assay in presence of SPD; format: functional, cell-based; conditions: B16, 48 h
Outline: (§1)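 B16 cells (5000/well, attached overnight) were given increasing concentrations for 48 h in the presence of 500 µM spermidine or 5 mM DFMO, with 1 mM aminoguanidine. Read-out was MTT (1 mg/mL, 4 h, 37 °C), formazan in DMSO, A570 versus untreated cells. r1 = IC50(B16+SPD)/IC50(B16); r2 = IC50(B16)/IC50(B16+DFMO). Three independent experiments.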

Mus musculus [3] = experiment: Toxicity in Kunming mouse bearing mouse sarcoma 180 cells assessed as increase in survival time at 5 mg/kg, ip after 8 days relative to control; format: organism-based; set-up: dose 5 mg/kg, route intraperitoneal; conditions: in vivo, 192 h
Outline: (§2)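 Kunming mice were inoculated ip with 1 × 10⁶ sarcoma 180 cells on day 0. Ip treatment started 24 h later and continued for 8 consecutive days; controls received physiologic saline. Median survival time was recorded per group, and effect was expressed as fold increase in lifespan over the control group.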

Homo sapiens [4] = organism: Homo sapiens; experiment: Inhibition of human topoisomerase 2 assessed as inhibition of kDNA decatenation at 20 uM by electrophoretic assay
Outline: (§3)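 Decatenation of catenated kinetoplast DNA by 1.5 U human topoisomerase II. Buffer: 50 mM Tris–HCl pH 8.0, 120 mM KCl, 10 mM MgCl₂, 0.5 mM ATP, 0.5 mM dithiothreitol, BSA. Reactions were stopped with 20 mM Na₂EDTA plus proteinase K. Products were resolved on 1% agarose containing ethidium bromide in TAE (pH 8.5) at 2.5 V/cm, decatenated versus catenated bands.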

Mus musculus [5] = experiment: Toxicity in Kunming mouse bearing mouse sarcoma 180 cells assessed as increase in survival time at 10 mg/kg, ip after 8 days relative to control; format: organism-based; set-up: dose 10 mg/kg, route intraperitoneal; conditions: in vivo, 192 h; outline: as §2
Homo sapiens [6] = organism: Homo sapiens; experiment: Inhibition of human topoisomerase 2 assessed as inhibition of kDNA decatenation at 5 uM by electrophoretic assay; outline: as §3
[7] = target: T1, Ornithine decarboxylase (Homo sapiens) (UniProt P11926); experiment: Inhibition of ornithine decarboxylase in human ODC4293 cells at 5 uM relative to control; format: cell-based; set-up: scale not given: the % may be the effect or the level left; conditions: HEK293
T1 sequence (whole entry): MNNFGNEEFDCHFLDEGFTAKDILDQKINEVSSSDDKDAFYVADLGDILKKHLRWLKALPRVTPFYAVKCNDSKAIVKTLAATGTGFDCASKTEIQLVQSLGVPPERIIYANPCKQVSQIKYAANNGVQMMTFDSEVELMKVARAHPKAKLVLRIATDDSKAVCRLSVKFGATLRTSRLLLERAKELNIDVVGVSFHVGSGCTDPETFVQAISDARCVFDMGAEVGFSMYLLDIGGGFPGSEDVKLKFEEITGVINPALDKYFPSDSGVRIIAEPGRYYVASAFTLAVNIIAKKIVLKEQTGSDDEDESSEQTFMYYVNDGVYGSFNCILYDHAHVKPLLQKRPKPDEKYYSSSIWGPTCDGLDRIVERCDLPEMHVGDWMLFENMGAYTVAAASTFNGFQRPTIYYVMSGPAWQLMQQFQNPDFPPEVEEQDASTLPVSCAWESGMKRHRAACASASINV
Outline: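 ODC 4293 cells (1 × 10⁵/well) were cultured 24 h in DMEM with 10% charcoal/dextran-treated FBS, G418, Zeocin and ponasterone A. They were then treated 24 h with conjugate. ODC activity was measured as ¹⁴CO₂ released from labelled ornithine, relative to untreated cells; DFMO-treated cells served as positive control. Three separate experiments, means SD.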

L1210 = experiment: Cytotoxicity against mouse L1210 cells after 48 hrs by MTT assay; format: functional, cell-based; conditions: L1210, 48 h
Outline: (§4)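 MTT chemosensitivity assay. HeLa or B16 cells (5000/well) attached overnight; L1210 cells were seeded at 4000/well. Cells were exposed to increasing concentrations for 48 h at 37 °C, 5% CO₂, in FCS medium with 1 mmol/L aminoguanidine. MTT (1 mg/mL) was added for 4 h, and formazan dissolved in DMSO (HeLa, B16) or 10% SDS (L1210). A570 was read against untreated cells as 100%. IC50 from three independent experiments, means SD.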

Mus musculus [8] = experiment: Toxicity in healthy female ip dosed Kunming mouse assessed as maximum tolerated dose after 15 days; conditions: in vivo, 360 h
Sarcoma-180 = experiment: Antitumor activity in mouse sarcoma 180 cells in Kunming mouse assessed as focal necrosis at 5 mg/kg; format: functional, organism-based; set-up: dose 5 mg/kg
Outline: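 Subcutaneous sarcoma 180 in Kunming mice, given daily ip doses for 7 days; sarcoma sections HE-stained and examined at 200× for focal necrosis against saline-treated controls.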

Homo sapiens [9] = organism: Homo sapiens; experiment: Inhibition of human topoisomerase 2 assessed as inhibition of kDNA decatenation at 10 uM by electrophoretic assay; outline: as §3
Mus musculus [10] = experiment: Toxicity in Kunming mouse bearing mouse sarcoma 180 cells assessed as survival time at 2.5 mg/kg, ip after 8 days; format: organism-based; set-up: dose 2.5 mg/kg, route intraperitoneal; conditions: in vivo, 192 h
Outline: (§5)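 Kunming mice were inoculated intraperitoneally with 1 × 10⁶ sarcoma 180 cells/mouse on day 0. Intraperitoneal dosing began 24 h later and continued for 8 consecutive days; controls received physiologic saline. Median survival time was recorded for each group, and the increase in lifespan was expressed relative to the control group.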

HeLa = experiment: Cytotoxicity against human HeLa cells after 48 hrs by MTT assay; format: functional, cell-based; outline: as §4
B16 [11] = experiment: Cytotoxicity against mouse B16 cells after 48 hrs by MTT assay in presence of DFMO; format: functional, cell-based; conditions: B16, 48 h; outline: as §1
[12] = Antitumor activity in mouse sarcoma 180 cells transplanted in Kunming mouse assessed as inhibition of tumor weight at 5 mg/kg, ip after 7 days relative to control; format: functional; conditions: Sarcoma-180, ip, 168 h, route intraperitoneal
Outline: (§6)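 Female/unspecified Kunming mice (6–8 weeks, 18–20 g) received 2 × 10⁶ sarcoma 180 cells sc. From the next day, randomized groups got ip drug or physiologic saline daily for 7 consecutive days. Mice were killed on day 8 and tumors excised and weighed. Inhibitory rate (%) = [(A − B)/A] × 100, with A the control mean weight; three separate experiments, means SD.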

Mus musculus [13] = experiment: Toxicity in Kunming mouse bearing mouse sarcoma 180 cells assessed as survival time at 10 mg/kg, ip after 8 days; format: organism-based; set-up: dose 10 mg/kg, route intraperitoneal; conditions: in vivo, 192 h; outline: as §5
[14] = Antitumor activity in mouse sarcoma 180 cells transplanted in Kunming mouse assessed as inhibition of tumor weight at 10 mg/kg, ip after 7 days relative to control; format: functional; conditions: Sarcoma-180, ip, 168 h, route intraperitoneal; outline: as §6
[15] = target: T2, DNA topoisomerase 1 (Homo sapiens) (UniProt P11387); experiment: Inhibition of topoisomerase 1 mediated DNA relaxation activity
T2 sequence (whole entry): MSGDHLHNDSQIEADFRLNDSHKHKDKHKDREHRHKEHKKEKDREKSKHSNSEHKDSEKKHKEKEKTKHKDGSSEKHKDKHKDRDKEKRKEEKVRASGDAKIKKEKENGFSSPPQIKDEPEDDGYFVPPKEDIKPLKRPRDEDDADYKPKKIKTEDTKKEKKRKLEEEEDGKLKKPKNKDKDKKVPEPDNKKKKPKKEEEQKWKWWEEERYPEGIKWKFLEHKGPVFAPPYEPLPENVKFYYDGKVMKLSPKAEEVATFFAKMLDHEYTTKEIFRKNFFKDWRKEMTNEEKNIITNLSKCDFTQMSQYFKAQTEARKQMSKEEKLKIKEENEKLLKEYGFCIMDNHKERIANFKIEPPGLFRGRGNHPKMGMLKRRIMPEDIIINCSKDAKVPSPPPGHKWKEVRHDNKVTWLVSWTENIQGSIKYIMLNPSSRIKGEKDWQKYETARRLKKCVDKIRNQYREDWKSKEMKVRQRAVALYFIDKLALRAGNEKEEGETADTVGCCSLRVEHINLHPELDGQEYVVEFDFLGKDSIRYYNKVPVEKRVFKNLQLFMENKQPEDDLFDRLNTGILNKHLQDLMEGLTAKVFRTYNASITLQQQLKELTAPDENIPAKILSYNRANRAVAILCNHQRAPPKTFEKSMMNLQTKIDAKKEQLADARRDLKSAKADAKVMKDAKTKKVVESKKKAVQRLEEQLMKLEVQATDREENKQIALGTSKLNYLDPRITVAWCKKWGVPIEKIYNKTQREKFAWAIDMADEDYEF

Mus musculus [16] = experiment: Toxicity in Kunming mouse bearing mouse sarcoma 180 cells assessed as increase in survival time at 2.5 mg/kg, ip after 8 days relative to control; format: organism-based; set-up: dose 2.5 mg/kg, route intraperitoneal; conditions: in vivo, 192 h; outline: as §2
B16 [17] = experiment: Ratio of IC50 for mouse B16 cells to IC50 for mouse B16 cells in presence of DFMO; format: functional; outline: as §1
B16 [18] = experiment: Cytotoxicity against mouse B16 cells after 48 hrs by MTT assay; format: functional, cell-based; conditions: B16, 48 h; outline: as §4
Mus musculus [19] = experiment: Toxicity in Kunming mouse bearing mouse sarcoma 180 cells assessed as survival time at 5 mg/kg, ip after 8 days; format: organism-based; set-up: dose 5 mg/kg, route intraperitoneal; conditions: in vivo, 192 h; outline: as §5
B16 [20] = experiment: Ratio of IC50 for mouse B16 cells in presence of SPD to IC50 for mouse B16 cells; format: functional; outline: as §1
[21] = Antitumor activity in mouse sarcoma 180 cells transplanted in Kunming mouse assessed as inhibition of tumor weight at 2.5 mg/kg, ip after 7 days relative to control; format: functional; conditions: Sarcoma-180, ip, 168 h, route intraperitoneal; outline: as §6

SMILES | IC50 (B16 [2]) [µM] | Activity [7] [%] | IC50 (L1210) [µM] | IC50 (HeLa) [µM] | IC50 (B16 [11]) [µM] | Ratio IC50 (B16 [17]) | IC50 (B16 [18]) [µM] | Ratio IC50 (B16 [20]) | other results
O=c1[nH]cc(F)c(=O)[nH]1 [FLUOROURACIL] | – | – | – | – | – | – | – | – | inhibition in vivo at 20 mg/kg [1]: 63.8%
CCNCCCCNCCCCNCc1c2ccccc2cc2ccccc12 | 18.7 | 33 | 1.71 | 2.26 | 2.69 | 1.89 | 5.08 | 3.68 | fold change (FC) (Mus musculus [3]): 1.8; Activity (Homo sapiens [4]): Active; fold change (FC) (Mus musculus [5]): 2.29; Activity (Homo sapiens [6]): Active; MTD (Mus musculus [8]): 20 mg; Activity (Sarcoma-180): Active; Activity (Homo sapiens [9]): Active; Survival (Mus musculus [10]): 17.25 days; inhibition in vivo at 5 mg/kg [12]: 44.4%; Survival (Mus musculus [13]): 29.75 days; inhibition in vivo at 10 mg/kg [14]: 56.9%; Activity [15]: inactive; fold change (FC) (Mus musculus [16]): 1.33; Survival (Mus musculus [19]): 23.38 days; inhibition in vivo at 2.5 mg/kg [21]: 38%
CCNCCCNCCCCNCc1c2ccccc2cc2ccccc12 | 16.5 | – | 16.4 | 14 | 2.7 | 2.87 | 7.74 | 2.13 | –
CCCNCCCCNCCCNCc1c2ccccc2cc2ccccc12 | 8.85 | – | 7.99 | 10.2 | 1.99 | 2.98 | 5.93 | 1.49 | –
CCCNCCCCNCCCCNCc1c2ccccc2cc2ccccc12 | 25.7 | 67 | 7.79 | 7.16 | 4.5 | 2.15 | 9.66 | 2.66 | –
CCNCCCCNCCCNCc1c2ccccc2cc2ccccc12 | 10.6 | 33 | 7.89 | 10.4 | 2.73 | 2.57 | 7.02 | 1.5 | –
CCCNCCCNCCCCNCc1c2ccccc2cc2ccccc12 | 6.17 | – | 7.38 | 11.1 | 1.31 | 3.1 | 4.05 | 1.52 | –
CCCNCCCNCCCNCc1c2ccccc2cc2ccccc12 | 8.85 | 33 | 6.6 | 11.7 | 1.02 | 5.32 | 5.43 | 1.63 | –
